Data as given in the array DNA melting data of Ke et al. (doi:10.1101/2024.01.08.574731).

How the values were obtained:
[1] = folding enthalpy; higher = less favourable; fluorescence melt of hairpins on a sequencing array, two-state fit; settings: sodium 0.088 M
In short: (§1)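 To match UV melts, fitted temperatures were raised by 9.35 °C. These fits were bootstrapped two-state models that gave melting temperature and folding enthalpy, combined by inverse variance over four replicates. The input was normalised Cy3 fluorescence of library hairpins with annealed Cy3 and quencher oligos on a sequenced MiSeq flow cell, imaged in 50 mM Na-HEPES pH 8.0, 25 mM NaCl in 2.5 °C steps up to 60 °C.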

[2] = melting temperature; fluorescence melt of hairpins on a sequencing array, two-state fit, raised by 9.35 °C to match UV melts; settings: sodium 0.088 M
In short: as §1

Row | Sequence | folding enthalpy [1] [kcal/mol] | Tm [2] [°C]
1 | GGGATTCGAAAGAAACCC (((.(((....))).))) | -48.4 | 50.6
2 | GTATTCGAAAGAATATAC ((((((....)))..))) | -13.8 | 33.5
3 | GCATCGCGAAAGCTAAGC ((.(.((....)).).)) | -6.7 | 30.7
4 | CGGGTCGGAAACGATCCG (((.(((....))).))) | -45.1 | 58
5 | GGTTGAGGAAACTCAGCC ((.((((....)))).)) | -33.4 | 50
6 | CGGGACGGAAACGTGCCG (((.(((....))).))) | -19.1 | 60.3
7 | GCTTAAGAAATTAAGC ((((((....)))))) | -26.4 | 43.5
8 | GATCTACGTATAGATC ((((((....)))))) | -33.8 | 41.2
9 | CCTCAGAAATGAGG (((((....))))) | -19.7 | 45.2
10 | GTGAGGGCGAAAGCCCAC (((..(((....)))))) | -11.6 | 46.5
11 | GTCAATCCGAAAGGAGAC (((..(((....)))))) | -20.3 | 32.5
12 | GATCTGGAGACAGATC ((((((....)))))) | -33.9 | 52
13 | GGGCCGGGAAACCGACCC (((.(((....))).))) | -43.9 | 57.5
14 | GAACCCCGAAAGGGATTC (((.(((....))).))) | -28.5 | 46
15 | GTACGCGGAAACGTGTGC (.((.((....)).)).) | -20.8 | 46.2
16 | GATCGGCGAAAGCCATC (((.(((....)))))) | -11 | 35.7
17 | GTTGACCGAAAGGTGAAC (((.(((....))).))) | -27 | 48.4
18 | GATCGGCAGCCGATC ((((((...)))))) | -50.7 | 55.2
19 | GGCAACCGAAAGGTGGCC (((.(((....))).))) | -35 | 67.7
20 | GGATTCGGAAACGAGTTC (.(.(((....))).).) | -18.1 | 28.7
21 | GATCGAACACTCGATC ((((((....)))))) | -31 | 48.9
22 | GAAGGCCGAAAGGCATTC (((.(((....))).))) | -24.2 | 62.6
23 | GTCTACCGAAAGGTTGAC (((.(((....))).))) | -40.5 | 52.6
24 | GCATCCGAAAGGATTGC ((((((....))).))) | -16.6 | 53.8

Row | Sequence | folding enthalpy [1] [kcal/mol] | Tm [2] [°C]
25 | GGAAGGCGAAAGCCTCC (((.(((....)))))) | -14.1 | 56.9
26 | GTTTTCCGAAAGGAGAAC (((.(((....))).))) | -30.4 | 47.1
27 | GCAGGGGGAAACTCCTGC (((((.(....).))))) | -43.4 | 57.6
28 | GATCTACCCCTAGATC ((((((....)))))) | -38.4 | 39.9
29 | GGATCTCGAAAGAGCTCC (((.(((....))).))) | -31.7 | 44.5
30 | GGTGATCGAAAGATACC (((.(((....)))))) | -25.2 | 37.5
31 | CGCTTCGGAAACGATGCG (((.(((....))).))) | -43.3 | 54.6
32 | GCGGTAACCGC ((((...)))) | -27.8 | 57.5
33 | GCACCGCCGAAAGGCTGC (((..(((....)))))) | -14.7 | 38.9
34 | GTAGGGCGAAAGCCGTAC (((.(((....))).))) | -23.6 | 56.8
35 | GCGTCAGGAAACTGACAC (.(((((....))))).) | -13.1 | 43.3
36 | GGTGGAGGAAACTCTACC (((.(((....))).))) | -35.8 | 48
37 | GTTTCCCCGAAAGGGAAC (((..(((....)))))) | -13.7 | 38.5
38 | CGTCGACGGAAACGTACG (((..(((....)))))) | -20.2 | 38.1
39 | GGCGGCGAAAGCCCGGCC ((((((....)))..))) | -17.7 | 61.5
40 | GCCCTGTCGAAAGACGGC (((..(((....)))))) | -15.4 | 44.5
41 | GATCAAGTTATTGATC ((((((....)))))) | -35.8 | 49.8
42 | GTCATGGAAACATGAC ((((((....)))))) | -34.5 | 56.1
43 | GATCCGTCCACGGATC ((((((....)))))) | -43 | 64.1
44 | GGTGATGGAAACGTCATC (.(((.(....).))).) | -26.4 | 34.7
45 | GTCCCTGGAAACGGGGAC (((((.(....).))))) | -49 | 56.4
46 | GATCCCGAAAGGGACATC ((((((....)))..))) | -9.22 | 30.9
47 | CGCGGACGGAAACGTGCG (((..(((....)))))) | -36.2 | 50
48 | GCTAACGAAAGTTGCAGC ((((((....)))..))) | -15.5 | 39

Row | Sequence | folding enthalpy [1] [kcal/mol] | Tm [2] [°C]
49 | GTTCGCGAAAGCGTAAAC ((((((....)))..))) | -10.3 | 31.9
50 | GCGATTCGAAAGAACCGC (((.(((....))).))) | -38.6 | 53.1
51 | GAATTCCGAAAGGAGTTC (((.(((....))).))) | -33.6 | 49
52 | GCCAGAGAAATCTGGC ((((((....)))))) | -31.8 | 64.3
53 | GCAGCCGAAAGGCACTGC ((((((....)))..))) | -13.7 | 45.4
54 | CGGATGAAAATCCG (((((....))))) | -25.5 | 56
55 | GCTAGTGAAAACTAGC ((((((....)))))) | -36.3 | 56.9
56 | GCCGGGCGAAAGCTCTGC ((.(.((....)).).)) | -18.5 | 41.4
57 | GATCGGATTCCCGATC ((((((....)))))) | -36 | 55.5
58 | GCTTTCTCGAAAGAGAGC (((..(((....)))))) | -17.8 | 33
59 | GATCCGTTAGCGGATC ((((((....)))))) | -39.9 | 60.8
60 | GACTACCGAAAGGTGGTC (((.(((....))).))) | -38.6 | 58.4
61 | GTTATGAAAATAAC (((((....))))) | -16.9 | 38.6
62 | GAGCAGCGAAAGCTACTC (((.(((....))).))) | -22.3 | 49.6
63 | GCGGCATTCCGC ((((....)))) | -23.7 | 56.1
64 | GGAATGCGAAAGCATCC (((.(((....)))))) | -15.9 | 55.5
65 | GTCTTTCGAAAGAAGGAC (((.(((....))).))) | -31.5 | 47.4
66 | GCAGGGCGAAAGCCGGGC ((..(((....)))..)) | -17.4 | 56.9
67 | GATCCGAGACGGATC ((((((...)))))) | -39.9 | 55.8
68 | GTGGTTTCGAAAGAACAC (((..(((....)))))) | -15.6 | 31.3
69 | GATCCACTTTTGGATC ((((((....)))))) | -34.6 | 50.6
70 | GAGAGCGGAAACGCTCCC (.(((((....))))).) | -9.72 | 46.1
71 | GCCATGCGAAAGCTGGGC (((..((....))..))) | -26.4 | 62.6
72 | GATCACGAAAGTGGAATC ((((((....)))..))) | -10.3 | 32.1

Row | Sequence | folding enthalpy [1] [kcal/mol] | Tm [2] [°C]
73 | GGCTAAGGAAACTTGGCC (((.(((....))).))) | -29.6 | 50.4
74 | GCTTGGCGAAAGCCCTGC ((..(((....)))..)) | -13.6 | 40.2
75 | TCTCCGAAAGGAGA (((((....))))) | -17.6 | 59.5
76 | GATCCTTGAGAGGATC ((((((....)))))) | -42.5 | 53.6
77 | GGTGACGAAAGTCGAACC ((((((....)))..))) | -17.6 | 41.9
78 | GAGCACGAAAGTGCGCTC ((((((....)))..))) | -12.5 | 67.2
79 | CGCTGCGGAAACGCCGCG (((.(((....))).))) | -29.1 | 56.5
80 | GATCGCCTTCGCGATC ((((((....)))))) | -41 | 68.4
81 | GTACGCGAAAGCGTTAC ((((((....))).))) | -11 | 46.8
82 | GCACATGGAAACATGTAC (.(((((....))))).) | -17 | 37.4
83 | GTGTCTGGAAACGGATAC ((.((.(....).)).)) | -17.2 | 36.6
84 | GAAAAAGAAATTTTTC ((((((....)))))) | -14.6 | 28.1
85 | GCGTTCACACGC ((((....)))) | -22.6 | 52.8
86 | GGTTGTGGAAACATGACC (((..((....))..))) | -30.9 | 39.2
87 | GTTTCGAAAGAAAC (((((....))))) | -29.1 | 53.6
88 | GCGAGTGGAAACGCTTGC ((.((.(....).)).)) | -22.3 | 48.6
89 | GAAACCCGAAAGGGTTC (((.(((....)))))) | -10.2 | 51.5
90 | GATCTCTTGGGAGATC ((((((....)))))) | -40.4 | 54
91 | GATCGTTACCACGATC ((((((....)))))) | -45.6 | 54.3
92 | GCACGGCGAAAGCCTTGC (((.(((....))).))) | -54.8 | 54.2
93 | GCGTTGCGAAAGCCGCGC (((..((....))..))) | -21.9 | 63.3
